Experimental findings from ChEMBL document CHEMBL4680074, “Structure and Property Guided Design in the Identification of PRMT5 Tool Compound EPZ015666” (ACS Med Chem Lett, 2016) are described below.

The target in one data set is PRMT5/MEP50 complex (Homo sapiens, UniProt O14744). In words: Inhibition of human full length FLAG-tagged PRMT5/human His6-tagged MEP50 expressed in baculovirus-infected Sf9 cells assessed as reduction in tritium incorporation into peptide substrate using human Histone H4 (1 to 15 residues) and [3H]SAM as substrate preincubated with enzyme and H4 for 30 mins followed by [3H]SAM addition and measured after 120 mins by radioactive flashplate assay.

Another data set relates to Z-138. Nature of the data set: Antiproliferative activity against human Z138 cells incubated for 5 days by cell titer-glo assay. The format is functional, cell-based. The following applies: Z-138, 120 h. Background: Cellular ATP, detected with luciferase, serves as a proxy for viable cell number.
The target in data set [1] is Protein arginine N-methyltransferase 5 (Homo sapiens, UniProt O14744). In words: Inhibition of PRMT5 in human Z138 cells assessed as reduction in symmetrical dimethylation of arginine containing substrate using SmD3 as substrate incubated for 4 days by In-cell western assay. The format is cell-based.
Data set [2] in a line: Time during which unbound drug concentration exceeds IC90 for inhibition of PRMT5 in human Z138 cells in CD-1 mouse at 100 mg/kg, po. The class given is organism-based. The following applies: in vivo. A digest of the protocol: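 Male CD-1 mice received single oral doses of 10 and 100 mg/kg, and plasma concentration was profiled over time. Unbound concentration was compared with the cellular methyl-mark IC90 after correction for plasma protein binding in mouse plasma. The value is the time this unbound level stayed at or above that IC90.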

A short description of data set [3]: Protein binding in CD-1 mouse plasma. The class given is ADME, cell-free. The following applies: read-out: PPB (converted).

Sequence of PRMT5/MEP50 complex (O14744 whole entry, the tested form may be a part): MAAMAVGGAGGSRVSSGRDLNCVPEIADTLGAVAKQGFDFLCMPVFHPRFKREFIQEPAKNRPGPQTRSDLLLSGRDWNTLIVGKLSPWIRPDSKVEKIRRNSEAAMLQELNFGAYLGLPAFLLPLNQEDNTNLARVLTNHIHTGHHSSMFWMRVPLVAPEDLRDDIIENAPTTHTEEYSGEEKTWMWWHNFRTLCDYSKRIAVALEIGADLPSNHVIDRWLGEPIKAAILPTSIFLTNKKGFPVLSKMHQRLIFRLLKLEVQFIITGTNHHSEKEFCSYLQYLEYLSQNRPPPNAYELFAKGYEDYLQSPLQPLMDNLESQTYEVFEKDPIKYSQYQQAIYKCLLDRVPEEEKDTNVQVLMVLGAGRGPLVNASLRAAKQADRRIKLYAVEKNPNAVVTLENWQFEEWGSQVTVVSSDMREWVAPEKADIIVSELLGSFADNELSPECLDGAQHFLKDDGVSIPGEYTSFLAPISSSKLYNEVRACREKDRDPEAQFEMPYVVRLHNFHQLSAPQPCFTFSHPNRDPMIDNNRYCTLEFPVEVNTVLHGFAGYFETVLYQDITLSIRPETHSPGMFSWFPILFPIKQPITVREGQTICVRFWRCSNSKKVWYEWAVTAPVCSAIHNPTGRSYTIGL
Sequence of PRMT5/MEP50 complex (Q9BQA1 whole entry, further chain, the tested form may be a part): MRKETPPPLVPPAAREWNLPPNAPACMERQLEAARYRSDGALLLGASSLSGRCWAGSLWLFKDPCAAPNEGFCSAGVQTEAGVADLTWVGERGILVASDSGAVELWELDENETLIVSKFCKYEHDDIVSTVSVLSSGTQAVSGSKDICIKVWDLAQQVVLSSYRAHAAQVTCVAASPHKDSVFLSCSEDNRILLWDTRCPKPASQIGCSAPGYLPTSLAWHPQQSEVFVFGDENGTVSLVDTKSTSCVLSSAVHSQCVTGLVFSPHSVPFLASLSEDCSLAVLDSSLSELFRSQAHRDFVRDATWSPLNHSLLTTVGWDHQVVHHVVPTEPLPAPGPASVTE
Sequence of Protein arginine N-methyltransferase 5 (O14744 whole entry): as the sequence (O14744 whole entry, the tested form may be a part) above

By IC50 is commonly meant the concentration that gives 50% inhibition. For the compound `OC(COc1cccc(CNC2CCCC2)c1)CN1CCc2ccccc2C1` (stereo not given), the IC50 at PRMT5/MEP50 complex was determined as 326 nM.
On the same count and under the same terms, the same measure for `OC(COc1cccc(CNC2CCCC2)c1)CN1Cc2ccccc2C1` (stereo not given): 7450 nM; for `CN(Cc1ccccc1)CC(O)COc1cccc(CNC2CCCC2)c1` (stereo not given): 26800 nM.
Consider `O=C(NCC(O)CN1CCc2ccccc2C1)c1cccc(-c2ccccn2)c1` (racemic), for which the IC50 is 1680 nM with Z-138, 37 nM in data set [1] and 13 nM at PRMT5/MEP50 complex.
For `O=C(COc1cccc2cccnc12)NC[C@H](O)CN1CCc2ccccc2C1`, the IC50 came out at 12600 nM in the data set on Z-138, 327 nM in data set [1] and 144 nM at PRMT5/MEP50 complex.
Take `O=C(NC[C@H](O)CN1CCc2ccccc2C1)c1cccc(-c2ccccn2)c1`: the IC50 with Z-138 worked out at 890 nM; in data set [1], 32 nM; at PRMT5/MEP50 complex it was 13 nM.
The like results for `O=C(NC[C@@H](O)CN1CCc2ccccc2C1)c1cccc(-c2ccccn2)c1` were, in that order, 18700 nM, 406 nM and 95 nM.
The like results for `O=C(COc1cccc2cccnc12)NC[C@@H](O)CN1CCc2ccccc2C1` were, in that order, 451 nM, 16 nM and 11 nM.
With `Cn1cnc2ccc(-c3cccc(OCC(O)CN4CCc5ccccc5C4)c3)cc21` (stereo not given), the IC50 was 4260 nM with Z-138, 435 nM in data set [1] and 73 nM at PRMT5/MEP50 complex.
As to `O=C(COc1cccc2cccnc12)NCC(O)CN1CCc2ccccc2C1` (racemic), the IC50 in the data set with Z-138 was 428 nM; in data set [1], 36 nM; at PRMT5/MEP50 complex it was 23 nM.
On to `O=C(NC[C@H](O)CN1CCc2ccccc2C1)c1cc(NC2COC2)ncn1`, for which the Time in data set [2] was 12 h. Besides, in data set [3], the fraction unbound is 0.7.
`O=C(NC[C@H](O)CN1CCc2ccccc2C1)c1ccnc(NC2CCC2)c1` yielded an IC50 in the data set with Z-138 of 62 nM.
For `Cn1cnc2ccc(-c3ccnc(NCC(O)CN4CCc5ccccc5C4)c3)cc21` (stereo not given), the IC50 in the data set with Z-138 is 2100 nM; in data set [1], 180 nM; at PRMT5/MEP50 complex it was 33 nM.
Consider `COc1cc2c(cc1OC)CN(CC(O)COc1cccc(CNC3CCCC3)c1)CC2` (stereo not given), for which the IC50 on PRMT5/MEP50 complex is > 50000 nM.
Take `OC(COc1cccc(CNC2CCCC2)c1)CN1CCc2ccncc2C1` (stereo not given): the IC50 at PRMT5/MEP50 complex was > 50000 nM.
As for `O=C(NC[C@H](O)CN1CCc2ccccc2C1)c1cccc(NC2CCOCC2)c1`, the IC50 in the data set with Z-138 is 384 nM; in data set [1], 13 nM; on PRMT5/MEP50 complex, 18 nM.
